Reference: ChEMBL document CHEMBL4270578, “Synthesis and cytotoxic studies of novel 5-phenylisatin derivatives and their anti-migration and anti-angiogenic evaluation” (Eur J Med Chem, 2018)

What was measured:
K562 = assay: Antiproliferative activity against human K562 cells after 48 hrs by MTT assay; format: functional, cell-based; details: K562, 48 h
Summary of the method: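 MTT assay on K562 cells (RPMI-1640, 10% FBS) plated at 5 × 10^4 cells/ml for 2 h, then exposed to 10–100,000 nM compound for 48 h. MTT (5 mg/mL stock) added for 4 h before absorbance read. Viability normalized to DMSO controls (100%); IC50 from nonlinear regression, three independent assays.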

HepG2 = assay: Antiproliferative activity against human HepG2 cells after 48 hrs by MTT assay; format: functional, cell-based; details: HepG2, 48 h

IC50 (K562) [nM] | IC50 (HepG2) [nM] | Structure (SMILES)
1240 | 3390 | CCOC(=O)/C=C1\C(=O)N(Cc2ccc(OC)cc2)c2ccc(-c3ccc(OC)cc3)cc21
340 | > 10000 | COc1ccc(CN2C(=O)C(=O)c3cc(-c4ccc5ccccc5c4)ccc32)cc1
100 | 1890 | COc1ccc(CN2C(=O)C(=O)c3cc(-c4cccc(OC)c4)ccc32)cc1
430 | 990 | COc1ccc(-c2ccc3c(c2)C(=O)C(=O)N3Cc2ccc(Cl)c(Cl)c2)cc1
> 10000 | > 10000 | COc1ccc(CN2C(=O)C3(OCCO3)c3cc(-c4ccc(OC)cc4)ccc32)cc1
60 | 1350 | COc1ccc(-c2ccc3c(c2)C(=O)C(=O)N3Cc2ccc(OC)c(OC)c2)cc1
270 | 330 | COc1ccc(-c2ccc3c(c2)C(=O)C(=O)N3Cc2ccc(C)cc2)cc1
370 | > 10000 | COc1ccc(CN2C(=O)C(=O)c3cc(-c4ccccc4OC)ccc32)cc1
4980 | 6670 | COc1ccc(-c2ccc3c(c2)C(=O)C(=O)N3C)cc1
1900 | 4730 | COC(=O)/C=C1\C(=O)N(Cc2ccc(OC)cc2)c2ccc(-c3ccc(OC)cc3)cc21
380 | > 10000 | COc1ccc(CN2C(=O)C(=O)c3cc(-c4ccc(F)c(Cl)c4)ccc32)cc1
40 | > 10000 | COc1ccc(CN2C(=O)C(=O)c3cc(-c4ccncc4)ccc32)cc1
260 | 890 | COc1ccc(CN2C(=O)C(=O)c3cc(-c4ccc(C#N)cc4)ccc32)cc1
> 10000 | > 10000 | O=C1Nc2ccc(Br)cc2C1=O
570 | 1360 | COc1ccc(-c2ccc3c(c2)C(=O)C(=O)N3Cc2ccccc2)cc1
2250 | 4580 | COc1ccc(CN2C(=O)C(=O)c3cc(-c4ccc(C(C)(C)C)cc4)ccc32)cc1

IC50 (K562) [nM] | IC50 (HepG2) [nM] | Structure (SMILES)
1900 | > 10000 | COc1ccc(CN2C(=O)/C(=C\c3ccc(C(F)(F)F)cc3)c3cc(-c4ccc(OC)cc4)ccc32)cc1
> 10000 | > 10000 | O=C1Nc2ccc(F)cc2C1=O [5-FLUOROISATIN]
> 10000 | > 10000 | COc1ccc(CN2C(=O)Cc3cc(-c4ccc(OC)cc4)ccc32)cc1
390 | 7090 | C=CCN1C(=O)C(=O)c2cc(-c3ccc(OC)cc3)ccc21
> 10000 | > 10000 | O=C1Nc2ccc(Cl)cc2C1=O
270 | 380 | COc1ccc(-c2ccc3c(c2)C(=O)C(=O)N3Cc2ccc(C(F)(F)F)cc2)cc1
240 | 3150 | COc1ccc(CN2C(=O)C(=O)c3cc(-c4ccc(F)cc4)ccc32)cc1
400 | 700 | COc1ccc(-c2ccc3c(c2)C(=O)C(=O)N3CCOc2ccccc2)cc1
80 | 3670 | COc1ccc(CN2C(=O)C(=O)c3cc(-c4ccsc4)ccc32)cc1
> 10000 | > 10000 | CCCCc1ccc2c(c1)C(=O)C(=O)N2
200 | 320 | COc1ccc(-c2ccc3c(c2)C(=O)C(=O)N3Cc2cccc(Cl)c2)cc1
560 | 1120 | COc1ccc(-c2ccc3c(c2)C(=O)C(=O)N3Cc2ccc(F)cc2)cc1
> 10000 | 6000 | Cc1ccc(-c2ccc3c(c2)C(=O)C(=O)N3)cc1
380 | 1000 | COc1ccc(-c2ccc3c(c2)C(=O)C(=O)N3Cc2ccc(C#N)cc2)cc1
> 10000 | > 10000 | COc1ccc(CN2C(=O)C(C)(O)c3cc(-c4ccc(OC)cc4)ccc32)cc1 (stereo not drawn)
140 | 410 | COc1ccc(-c2ccc3c(c2)C(=O)C(=O)N3Cc2cc(C)cc(C)c2)cc1

More lines, now with the values behind:

Structure (SMILES) | IC50 (K562) [nM] | IC50 (HepG2) [nM]
COc1ccc(CN2C(=O)C(=O)c3c(-c4ccc(OC)cc4)cccc32)cc1 | > 10000 | > 10000
O=C1Nc2ccccc2C1=O [ISATIN] | > 10000 | > 10000
COc1ccc(CN2C(=O)C(F)(F)c3cc(-c4ccc(OC)cc4)ccc32)cc1 | > 10000 | > 10000
Cc1ccc2c(c1)C(=O)C(=O)N2 | > 10000 | > 10000
COc1ccc(-c2ccc3c(c2)C(=O)C(=O)N3Cc2cccc(OC)c2)cc1 | – | 700
COc1ccc(CN2C(=O)C(=O)c3ccc(-c4ccc(OC)cc4)cc32)cc1 | 7460 | > 10000
COc1ccc(-c2ccc3c(c2)C(=O)C(=O)N3)cc1 | 6920 | 960
COc1ccc(CN2C(=O)/C(=N\O)c3cc(-c4ccc(OC)cc4)ccc32)cc1 | > 10000 | > 10000
COc1ccc(CN2C(=O)C(=O)c3cc(-c4cc(OC)cc(OC)c4)ccc32)cc1 | 510 | 1200
COc1ccc(-c2ccc3c(c2)C(=O)C(=O)N3Cc2ccc(Cl)cc2)cc1 | 350 | 250
COc1ccc(CN2C(=O)C(=O)c3cc(-c4ccc(C)cc4)ccc32)cc1 | 400 | > 10000
O=C1Nc2ccc(-c3ccccc3)cc2C1=O | > 10000 | 5330
COc1ccc(-c2ccc3c(c2)C(=O)C(=O)N3Cc2ccc3ccccc3c2)cc1 | – | 380
COc1ccc(CN2C(=O)C(=O)c3cc(-c4ccc(OC(F)(F)F)cc4)ccc32)cc1 | 60 | 410
COc1ccc(-c2ccc3c(c2)C(=O)C(=O)N3Cc2ccc(Br)cc2)cc1 | 100 | 700
COc1ccc(CN2C(=O)/C(=C\c3ccc(C(C)C)cc3)c3cc(-c4ccc(OC)cc4)ccc32)cc1 | > 10000 | > 10000
CCN1C(=O)C(=O)c2cc(-c3ccc(OC)cc3)ccc21 | 2200 | 4470

Structure (SMILES) | IC50 (K562) [nM] | IC50 (HepG2) [nM]
COc1ccc(-c2ccc3c(c2)C(=O)C(=O)N3Cc2ccccc2Cl)cc1 | 380 | 600
COc1ccc(CN2C(=O)C(=O)c3cc(-c4ccccc4)ccc32)cc1 | 150 | 1080
CC[C@@]1(O)C(=O)OCc2c1cc1n(c2=O)Cc2cc3ccccc3nc2-1 [CAMPTOTHECIN] | 70 | 370
COc1ccc(CN2C(=O)C(=O)c3cc(-c4ccc(O)cc4)ccc32)cc1 | 60 | > 10000
COc1ccc(CN2C(=O)C(=O)c3cc(-c4ccc(OC)c(OC)c4)ccc32)cc1 | 260 | > 10000
COc1ccc(CN2C(=O)C(O)c3cc(-c4ccc(OC)cc4)ccc32)cc1 (stereo not drawn) | 140 | 700
COc1ccc(CN2C(=O)/C(=C\c3ccccc3)c3cc(-c4ccc(OC)cc4)ccc32)cc1 | > 10000 | > 10000
O=C1Nc2ccc(-c3ccc(C(F)(F)F)cc3)cc2C1=O | > 10000 | 5430
COc1ccc2c(c1)C(=O)C(=O)N2 [5-METHOXYISATIN] | > 10000 | > 10000
COc1ccc(CN2C(=O)C(=O)c3cccc(-c4ccc(OC)cc4)c32)cc1 | 4430 | 8560
COc1ccc(-c2ccc3c(c2)C(=O)C(=O)N3Cc2ccccc2OC)cc1 | 40 | 130
COc1ccc(-c2ccc3c(c2)C(=O)C(=O)N3c2ccc(OC)cc2)cc1 | > 10000 | > 10000
COc1ccc(CN2C(=O)C(=O)c3cc(-c4ccc(C(F)(F)F)cc4)ccc32)cc1 | 350 | 820
COc1ccc(CN2C(=O)C(=O)c3cc(-c4ccc(OC(C)C)cc4)ccc32)cc1 | 310 | > 10000
COc1ccc(-c2ccc3c(c2)C(=O)C(=O)N3Cc2ccc3c(c2)OCO3)cc1 | 30 | 440
COc1ccc(CN2C(=O)C(=O)c3cc(-c4ccc(Cl)cc4)ccc32)cc1 | 230 | 380
